Experimental data from ChEMBL document CHEMBL4312042, “In Silico Discovery of JMJD6 Inhibitors for Cancer Treatment” (ACS Med Chem Lett, 2019).
Active and inactive are the calls of the source. The calls are words filed in the database; no cut-off is given here.

Assays:
[1] = molecular target: T1, Bifunctional arginine demethylase and lysyl-hydroxylase JMJD6 (Homo sapiens, UniProt Q6NYC1); assay: Inhibition of His-tagged JMJD6 (unknown origin) expressed in Escherichia coli BL21 (DE3) assessed as increase in H4 arginine 3 symmetrical dimethylation (H4R3me2s) content at 10 uM using core histone as substrate preincubated with enzyme for 10 mins followed by incubation with substrate for 1 hr by immunoblotting analysis
Summary of the method: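 Purified bacterially expressed JMJD6 incubated with core histones, with or without compound at 10 μM; product analysed by immunoblot for H4R3me2s with total histone H4 probed alongside.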

[2] = molecular target: T1, Bifunctional arginine demethylase and lysyl-hydroxylase JMJD6; assay: Binding affinity to immobilized His-tagged JMJD6 (unknown origin) expressed in Escherichia coli BL21 (DE3) by biacore-binding assay
[3] = molecular target: T1, Bifunctional arginine demethylase and lysyl-hydroxylase JMJD6; assay: Inhibition of JMJD6 in human HeLa cells assessed as increase in HSP70R469me1 level at 10 uM incubated for 6 hrs by immunoblotting analysis; assay type: cell-based
Summary of the method: (§1)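 HeLa cells treated with or without compound at 10 μM for 6 h; lysates immunoblotted for H4R3me2s and HSP70R469me1.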

[4] = molecular target: T2, Lysine-specific demethylase 3A (Homo sapiens) (UniProt Q9Y4C1); assay: (§2) Inhibition of Flag-tagged KDM3A (unknown origin) expressed in Escherichia coli BL21 (DE3) assessed as formaldehyde release using core histone as substrate preincubated with enzyme for 10 mins followed by incubation with substrate for 1 hr measured following 2 hrs incubation with ammonium acetate/acetoacetanilide by fluorescence based analysis
T2 sequence (whole entry): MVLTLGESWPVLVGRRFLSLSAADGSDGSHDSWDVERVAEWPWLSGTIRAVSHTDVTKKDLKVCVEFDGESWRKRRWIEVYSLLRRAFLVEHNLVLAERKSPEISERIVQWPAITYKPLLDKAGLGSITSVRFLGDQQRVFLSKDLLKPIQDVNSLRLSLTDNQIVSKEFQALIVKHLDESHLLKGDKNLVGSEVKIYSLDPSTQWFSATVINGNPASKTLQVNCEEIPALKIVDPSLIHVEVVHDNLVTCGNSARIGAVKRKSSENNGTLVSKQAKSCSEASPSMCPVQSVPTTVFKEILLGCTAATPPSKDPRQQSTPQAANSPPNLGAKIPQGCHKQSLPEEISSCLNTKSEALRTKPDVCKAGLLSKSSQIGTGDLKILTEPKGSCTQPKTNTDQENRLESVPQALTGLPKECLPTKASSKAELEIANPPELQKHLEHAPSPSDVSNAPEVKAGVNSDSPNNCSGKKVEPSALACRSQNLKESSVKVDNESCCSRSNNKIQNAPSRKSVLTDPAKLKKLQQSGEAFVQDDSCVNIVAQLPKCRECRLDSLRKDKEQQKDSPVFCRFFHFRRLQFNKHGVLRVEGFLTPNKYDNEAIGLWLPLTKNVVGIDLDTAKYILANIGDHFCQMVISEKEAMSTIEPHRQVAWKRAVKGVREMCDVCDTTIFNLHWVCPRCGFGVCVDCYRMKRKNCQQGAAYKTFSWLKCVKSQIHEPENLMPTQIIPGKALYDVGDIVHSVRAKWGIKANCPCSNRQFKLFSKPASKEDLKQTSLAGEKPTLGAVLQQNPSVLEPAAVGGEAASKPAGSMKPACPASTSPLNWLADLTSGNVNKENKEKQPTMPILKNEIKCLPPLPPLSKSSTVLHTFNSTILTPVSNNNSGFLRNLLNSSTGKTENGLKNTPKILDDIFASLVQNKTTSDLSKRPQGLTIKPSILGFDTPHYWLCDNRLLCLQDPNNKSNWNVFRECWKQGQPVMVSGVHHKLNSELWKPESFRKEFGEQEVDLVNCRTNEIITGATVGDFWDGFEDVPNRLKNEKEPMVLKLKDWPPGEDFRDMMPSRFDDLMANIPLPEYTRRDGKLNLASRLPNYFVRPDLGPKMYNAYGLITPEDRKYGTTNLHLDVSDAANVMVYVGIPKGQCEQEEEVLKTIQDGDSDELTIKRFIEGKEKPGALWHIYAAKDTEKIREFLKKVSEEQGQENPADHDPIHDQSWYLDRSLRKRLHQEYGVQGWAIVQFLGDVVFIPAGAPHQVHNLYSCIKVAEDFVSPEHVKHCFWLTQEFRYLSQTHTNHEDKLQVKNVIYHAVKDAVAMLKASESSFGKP

[5] = molecular target: T3, Lysine-specific demethylase 4C (Homo sapiens) (UniProt Q9H3R0); assay: as §2, with “KDM4C” for “KDM3A”
T3 sequence (whole entry): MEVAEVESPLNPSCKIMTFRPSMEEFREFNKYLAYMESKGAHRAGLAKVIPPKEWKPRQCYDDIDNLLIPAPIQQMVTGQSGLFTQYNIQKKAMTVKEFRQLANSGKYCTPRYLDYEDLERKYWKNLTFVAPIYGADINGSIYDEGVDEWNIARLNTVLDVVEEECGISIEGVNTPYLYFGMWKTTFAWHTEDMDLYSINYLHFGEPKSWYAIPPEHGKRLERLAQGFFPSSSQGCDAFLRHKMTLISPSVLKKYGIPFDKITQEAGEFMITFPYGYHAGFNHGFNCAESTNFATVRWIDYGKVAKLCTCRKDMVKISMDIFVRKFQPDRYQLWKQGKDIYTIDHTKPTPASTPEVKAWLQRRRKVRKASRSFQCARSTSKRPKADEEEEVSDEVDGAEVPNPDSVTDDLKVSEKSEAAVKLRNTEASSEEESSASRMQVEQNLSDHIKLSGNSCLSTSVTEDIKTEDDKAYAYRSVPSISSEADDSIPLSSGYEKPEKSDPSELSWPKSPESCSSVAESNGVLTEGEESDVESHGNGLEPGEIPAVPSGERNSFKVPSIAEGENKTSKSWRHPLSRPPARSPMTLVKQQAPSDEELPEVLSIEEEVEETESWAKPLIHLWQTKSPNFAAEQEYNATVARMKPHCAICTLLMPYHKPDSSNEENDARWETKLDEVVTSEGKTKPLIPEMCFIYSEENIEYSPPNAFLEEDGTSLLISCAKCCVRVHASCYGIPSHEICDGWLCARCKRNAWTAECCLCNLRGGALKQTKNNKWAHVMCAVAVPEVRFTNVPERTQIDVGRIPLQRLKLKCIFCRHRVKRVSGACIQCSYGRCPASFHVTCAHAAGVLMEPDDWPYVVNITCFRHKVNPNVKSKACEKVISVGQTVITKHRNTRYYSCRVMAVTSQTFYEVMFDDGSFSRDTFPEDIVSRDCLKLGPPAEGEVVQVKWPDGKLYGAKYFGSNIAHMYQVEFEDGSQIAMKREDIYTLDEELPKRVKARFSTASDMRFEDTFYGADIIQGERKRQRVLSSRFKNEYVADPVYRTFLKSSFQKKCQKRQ

[6] = molecular target: Lysine-specific demethylase 5C (Homo sapiens) (UniProt P41229); assay: as §2, with “KDM5C” for “KDM3A”
[7] = molecular target: Histone lysine demethylase PHF8 (Homo sapiens) (UniProt Q9UPP1); assay: as §2, with “PHF8” for “KDM3A”
L02 = assay: Cytotoxicity in human LO2 cells assessed as reduction in cell proliferation incubated for 72 hrs by CellTiter 96 AQueous one solution cell proliferation assay; assay type: cell-based; conditions: l02, 72 h
[8] = molecular target: T1, Bifunctional arginine demethylase and lysyl-hydroxylase JMJD6; assay: Inhibition of His-tagged JMJD6 (unknown origin) expressed in Escherichia coli BL21 (DE3) assessed as decrease in demethylase activity by measuring release of formaldehyde using core histone as substrate preincubated with enzyme for 10 mins followed by incubation with substrate for 1 hr measured following 2 hrs incubation with ammonium acetate/acetoacetanilide by fluorescence based analysis
Summary of the method: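 Bacterially expressed, purified JMJD6 mixed with core histones, with or without inhibitor across a concentration series; demethylation read as formaldehyde release; IC50 derived from the series; experiment run three times.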

[9] = molecular target: T1, Bifunctional arginine demethylase and lysyl-hydroxylase JMJD6; assay: Inhibition of JMJD6 in human HeLa cells assessed as H4R3me2S level at 10 uM incubated for 6 hrs by immunoblotting analysis; assay type: cell-based; summary of the method: as §1

Chain of Histone lysine demethylase PHF8 (Homo sapiens) (Q9UPP1 whole entry): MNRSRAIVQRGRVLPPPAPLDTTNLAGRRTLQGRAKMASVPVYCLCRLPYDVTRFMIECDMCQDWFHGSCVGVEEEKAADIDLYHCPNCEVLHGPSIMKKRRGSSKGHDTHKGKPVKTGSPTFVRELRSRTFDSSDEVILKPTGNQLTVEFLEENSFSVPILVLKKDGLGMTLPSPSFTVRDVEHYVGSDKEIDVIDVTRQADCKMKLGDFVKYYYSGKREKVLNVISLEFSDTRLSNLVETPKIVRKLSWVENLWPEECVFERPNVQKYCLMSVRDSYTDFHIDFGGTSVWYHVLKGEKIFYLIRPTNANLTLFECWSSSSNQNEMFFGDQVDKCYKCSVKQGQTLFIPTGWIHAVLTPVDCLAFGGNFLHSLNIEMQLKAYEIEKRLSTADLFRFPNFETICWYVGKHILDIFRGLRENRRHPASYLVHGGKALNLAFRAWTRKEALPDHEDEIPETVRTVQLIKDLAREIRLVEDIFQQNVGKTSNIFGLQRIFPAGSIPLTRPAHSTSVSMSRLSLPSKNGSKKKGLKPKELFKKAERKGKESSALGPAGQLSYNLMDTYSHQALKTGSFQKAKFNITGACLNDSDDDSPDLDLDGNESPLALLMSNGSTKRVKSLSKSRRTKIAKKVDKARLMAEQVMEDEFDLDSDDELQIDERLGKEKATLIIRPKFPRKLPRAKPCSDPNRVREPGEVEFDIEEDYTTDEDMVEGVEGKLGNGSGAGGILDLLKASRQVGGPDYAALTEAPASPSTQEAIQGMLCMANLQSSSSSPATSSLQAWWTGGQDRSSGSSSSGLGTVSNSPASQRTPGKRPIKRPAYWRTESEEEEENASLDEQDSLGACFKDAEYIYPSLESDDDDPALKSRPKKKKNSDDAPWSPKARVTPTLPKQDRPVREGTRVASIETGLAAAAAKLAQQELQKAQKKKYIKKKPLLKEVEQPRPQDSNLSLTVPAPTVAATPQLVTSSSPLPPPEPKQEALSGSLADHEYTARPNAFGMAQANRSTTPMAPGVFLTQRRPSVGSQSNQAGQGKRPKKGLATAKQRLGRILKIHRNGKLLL
Chain of Lysine-specific demethylase 5C (Homo sapiens) (P41229 whole entry): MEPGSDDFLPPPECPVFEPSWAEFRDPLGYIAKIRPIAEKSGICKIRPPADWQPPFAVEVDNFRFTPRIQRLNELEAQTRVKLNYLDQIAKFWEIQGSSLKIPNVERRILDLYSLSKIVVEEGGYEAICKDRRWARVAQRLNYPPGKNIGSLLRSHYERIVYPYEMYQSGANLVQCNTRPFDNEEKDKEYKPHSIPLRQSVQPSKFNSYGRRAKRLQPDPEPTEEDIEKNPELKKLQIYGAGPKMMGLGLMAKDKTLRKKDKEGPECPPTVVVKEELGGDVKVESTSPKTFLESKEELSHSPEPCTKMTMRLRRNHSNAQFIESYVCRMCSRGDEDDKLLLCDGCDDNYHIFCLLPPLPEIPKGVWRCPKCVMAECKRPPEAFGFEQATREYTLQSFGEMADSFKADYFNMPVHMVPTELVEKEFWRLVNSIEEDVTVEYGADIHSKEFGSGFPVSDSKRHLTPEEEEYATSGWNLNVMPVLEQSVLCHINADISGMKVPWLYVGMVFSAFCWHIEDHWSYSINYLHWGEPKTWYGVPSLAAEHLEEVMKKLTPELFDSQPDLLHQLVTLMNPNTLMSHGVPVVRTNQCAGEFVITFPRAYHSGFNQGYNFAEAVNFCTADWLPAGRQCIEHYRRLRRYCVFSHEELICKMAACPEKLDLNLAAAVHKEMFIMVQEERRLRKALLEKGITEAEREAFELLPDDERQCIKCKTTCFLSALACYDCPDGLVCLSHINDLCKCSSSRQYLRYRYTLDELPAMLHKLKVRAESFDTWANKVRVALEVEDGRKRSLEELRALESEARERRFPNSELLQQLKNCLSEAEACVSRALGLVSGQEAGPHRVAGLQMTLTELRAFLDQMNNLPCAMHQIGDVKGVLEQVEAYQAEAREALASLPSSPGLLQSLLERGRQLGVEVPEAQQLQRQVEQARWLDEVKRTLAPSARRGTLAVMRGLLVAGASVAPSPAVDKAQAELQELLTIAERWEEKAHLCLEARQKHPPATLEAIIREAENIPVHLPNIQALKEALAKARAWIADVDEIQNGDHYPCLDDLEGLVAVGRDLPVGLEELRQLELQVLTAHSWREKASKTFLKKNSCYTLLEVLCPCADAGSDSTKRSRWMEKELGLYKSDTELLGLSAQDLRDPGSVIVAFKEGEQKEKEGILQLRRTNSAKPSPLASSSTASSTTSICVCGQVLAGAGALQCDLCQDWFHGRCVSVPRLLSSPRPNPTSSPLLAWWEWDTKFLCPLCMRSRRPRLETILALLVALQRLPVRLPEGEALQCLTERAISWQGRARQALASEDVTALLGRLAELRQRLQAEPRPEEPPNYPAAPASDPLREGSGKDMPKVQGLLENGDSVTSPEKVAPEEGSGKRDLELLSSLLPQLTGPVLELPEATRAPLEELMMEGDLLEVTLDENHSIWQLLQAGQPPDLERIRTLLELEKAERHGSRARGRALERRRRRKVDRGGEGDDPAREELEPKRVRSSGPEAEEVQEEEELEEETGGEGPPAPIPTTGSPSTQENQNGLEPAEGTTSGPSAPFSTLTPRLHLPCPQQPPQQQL

With `COc1ccc2oc(=O)c(-c3csc(C)n3)cc2c1` the inhibition [1] was “Active”.

`COCCn1cc(OC(C)=O)c2c1nc(C)n1c3ccccc3nc21` was tested, and the inhibition [1] was “Active”.

With `CCOC(=O)c1csc(NC(=O)c2cc(C)on2)n1` the inhibition [1] was “Active”.

In the case of `Cc1ccc2oc(=O)c(-c3nc4cnccc4[nH]3)cc2c1`, the Activity [2] is reported as “Active”, the inhibition [3] is reported as “Active” and the inhibition [4] is reported as “inactive”. The inhibition [5] was “inactive”, the inhibition [6] was “inactive” and the inhibition [7] was “inactive”. The Activity (L02) was “Non-Toxic”, the IC50 [8] was 220 nM and the inhibition [1] was “Active”. For the same molecule, the inhibition [9] was “inactive”.

`COCCN1CCOc2nc3c(C)cccc3cc2C1` was tested, and the inhibition [1] was “Active”.
